Active and inactive are the calls of the source. The rule behind the calls is not given here.
Legend:
[1] = biological target: DNA topoisomerase 2-alpha (Homo sapiens) (UniProt P11388); experiment: Poison activity at recombinant human topoisomerase-2alpha expressed in Saccharomyces cerevisiae JEL1 harboring topoisomerase1 deletion mutant assessed as double stranded DNA cleavage using supercoiled pBR322 DNA as substrate at 1000 uM measured after 6 mins by ethidium bromide staining based agarose gel electrophoresis relative to control
Method in brief: (§1)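 Enhancement of topoisomerase IIα-mediated double-stranded cleavage of negatively supercoiled DNA, measured over a compound concentration range. Cleavage is expressed relative to the baseline of enzyme without compound.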

[2] = biological target: DNA topoisomerase 2-alpha (Homo sapiens) (UniProt P11388); experiment: (§2) Poison activity at recombinant human topoisomerase-2alpha expressed in Saccharomyces cerevisiae JEL1 harboring topoisomerase1 deletion mutant assessed as increase in double stranded DNA cleavage at 1 mM using supercoiled pBR322 DNA as substrate in presence of reducing agent DTT measured after 6 mins by ethidium bromide staining based agarose gel electrophoresis
Method in brief: (§3)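 Topoisomerase IIα DNA cleavage with 1 mM compound, run without and with 0.5 mM DTT. Controls are no-compound and 50 µM reactions. Mean ± standard deviation of at least three independent experiments.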

[3] = biological target: DNA topoisomerase 2-alpha (Homo sapiens) (UniProt P11388); experiment: Poison activity at recombinant human topoisomerase-2alpha expressed in Saccharomyces cerevisiae JEL1 harboring topoisomerase1 deletion mutant assessed as concentration required to triple the level of DNA cleavage complex relative to basal level using supercoiled pBR322 DNA as substrate measured after 6 mins by ethidium bromide staining based agarose gel electrophoresis; method in brief: as §1
Bos taurus = organism: Bos taurus; experiment: Activity at calf thymus DNA topoisomerase-1 assessed as DNA intercalation by measuring band shift at 1 mM using pBR322 DNA as substrate measured after 15 mins by ethidium bromide staining based agarose gel electrophoresis relative to control
Method in brief: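 Topoisomerase I relaxation of negatively supercoiled DNA in the presence of compound. Intercalation is read as a shift of topoisomer bands toward the supercoiled position. Controls are DNA alone and DNA plus topoisomerase I without compound. Gel representative of three independent experiments.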

[4] = biological target: DNA topoisomerase 2-alpha (Homo sapiens) (UniProt P11388); experiment: Poison activity at recombinant human topoisomerase-2alpha expressed in Saccharomyces cerevisiae JEL1 harboring topoisomerase1 deletion mutant assessed as increase in double stranded DNA cleavage up to 1000 uM using supercoiled pBR322 DNA as substrate measured after 6 mins by ethidium bromide staining based agarose gel electrophoresis relative to control; method in brief: as §1
[5] = biological target: DNA topoisomerase 2-alpha (Homo sapiens) (UniProt P11388); experiment: Inhibition of recombinant human topoisomerase-2alpha mediated DNA ligation expressed in Saccharomyces cerevisiae JEL1 harboring topoisomerase1 deletion mutant at 1 mM measured after 6 mins by ethidium bromide staining based agarose gel electrophoresis
Method in brief: (§4)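 Topoisomerase IIα-mediated DNA ligation measured with or without 1 mM compound; controls at 50 µM. Mean ± standard deviation of at least three independent experiments.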

[6] = biological target: DNA topoisomerase 2-alpha (Homo sapiens) (UniProt P11388); experiment: Poison activity at recombinant human topoisomerase-2alpha catalytic domain (431 to 1193 residues) assessed as increase in double stranded DNA cleavage at 1 mM using supercoiled pBR322 DNA as substrate measured after 6 mins by ethidium bromide staining based agarose gel electrophoresis
Method in brief: (§5)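 Double-stranded DNA cleavage by full-length topoisomerase IIα and by the catalytic core (lacking N- and C-terminal domains), run in parallel. Compounds at 1 mM; controls at 50 µM; a no-compound baseline is included. Mean ± SD of ≥3 independent experiments.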

[7] = biological target: DNA topoisomerase 2-alpha (Homo sapiens) (UniProt P11388); experiment: as §2, with “preincubated for 1 to 5 mins followed by substrate addition” for “in presence of reducing agent DTT”
Method in brief: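 Topoisomerase IIα was preincubated with 1 mM compound for 1–5 min, then the cleavage reaction was started by adding DNA. Cleavage was followed against preincubation time.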

[8] = biological target: DNA topoisomerase 2-alpha (Homo sapiens) (UniProt P11388); experiment: Inhibition of recombinant human topoisomerase-2alpha mediated DNA ligation expressed in Saccharomyces cerevisiae JEL1 harboring topoisomerase1 deletion mutant at 50 uM measured after 6 mins by ethidium bromide staining based agarose gel electrophoresis; method in brief: as §4
[9] = biological target: DNA topoisomerase 2-alpha (Homo sapiens) (UniProt P11388); experiment: Poison activity at recombinant human topoisomerase-2alpha catalytic domain (431 to 1193 residues) assessed as increase in double stranded DNA cleavage at 50 uM using supercoiled pBR322 DNA as substrate measured after 6 mins by ethidium bromide staining based agarose gel electrophoresis; method in brief: as §5
[10] = biological target: DNA topoisomerase 2-alpha (Homo sapiens) (UniProt P11388); experiment: as §2, with “50 uM” for “1 mM”; method in brief: as §3

Chain of DNA topoisomerase 2-alpha (Homo sapiens) (P11388 whole entry, the tested form may be a part): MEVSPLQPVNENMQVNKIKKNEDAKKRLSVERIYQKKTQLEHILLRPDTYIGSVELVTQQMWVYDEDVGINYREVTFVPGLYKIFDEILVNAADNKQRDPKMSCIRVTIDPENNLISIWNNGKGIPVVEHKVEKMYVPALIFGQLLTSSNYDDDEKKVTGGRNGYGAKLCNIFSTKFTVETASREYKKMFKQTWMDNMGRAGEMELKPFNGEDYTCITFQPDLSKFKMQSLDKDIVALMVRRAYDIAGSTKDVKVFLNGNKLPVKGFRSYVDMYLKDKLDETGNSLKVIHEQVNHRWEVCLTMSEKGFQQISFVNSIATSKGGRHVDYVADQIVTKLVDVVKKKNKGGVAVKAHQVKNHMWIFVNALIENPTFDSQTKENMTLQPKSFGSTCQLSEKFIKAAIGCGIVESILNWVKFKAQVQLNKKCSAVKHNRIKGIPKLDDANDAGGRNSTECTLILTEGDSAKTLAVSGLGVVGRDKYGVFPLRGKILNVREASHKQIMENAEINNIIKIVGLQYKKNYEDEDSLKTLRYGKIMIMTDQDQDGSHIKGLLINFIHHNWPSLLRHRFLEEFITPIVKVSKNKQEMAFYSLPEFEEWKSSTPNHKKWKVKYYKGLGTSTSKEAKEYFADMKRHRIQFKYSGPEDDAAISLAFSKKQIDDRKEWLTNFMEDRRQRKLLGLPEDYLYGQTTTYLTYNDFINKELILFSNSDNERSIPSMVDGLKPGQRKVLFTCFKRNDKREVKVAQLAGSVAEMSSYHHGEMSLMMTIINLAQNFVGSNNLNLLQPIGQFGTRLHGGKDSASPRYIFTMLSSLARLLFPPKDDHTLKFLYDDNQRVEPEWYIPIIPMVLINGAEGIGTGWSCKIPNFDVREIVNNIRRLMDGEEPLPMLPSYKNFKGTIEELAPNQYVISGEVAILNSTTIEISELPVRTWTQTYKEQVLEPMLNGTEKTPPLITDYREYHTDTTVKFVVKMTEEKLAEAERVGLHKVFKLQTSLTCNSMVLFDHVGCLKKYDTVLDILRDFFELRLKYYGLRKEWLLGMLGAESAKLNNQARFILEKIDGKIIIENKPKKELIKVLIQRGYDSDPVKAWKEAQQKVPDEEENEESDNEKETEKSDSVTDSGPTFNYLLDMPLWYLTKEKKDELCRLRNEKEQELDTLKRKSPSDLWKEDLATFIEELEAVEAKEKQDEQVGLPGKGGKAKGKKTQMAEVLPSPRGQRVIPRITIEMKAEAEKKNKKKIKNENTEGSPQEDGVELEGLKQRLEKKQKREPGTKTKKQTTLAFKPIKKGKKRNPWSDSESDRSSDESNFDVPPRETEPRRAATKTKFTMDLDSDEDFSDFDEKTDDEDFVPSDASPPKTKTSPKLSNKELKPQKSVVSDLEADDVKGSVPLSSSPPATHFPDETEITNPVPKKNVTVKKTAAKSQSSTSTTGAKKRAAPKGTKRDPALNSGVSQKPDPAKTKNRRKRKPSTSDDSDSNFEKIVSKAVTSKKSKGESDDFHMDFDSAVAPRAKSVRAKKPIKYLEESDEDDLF

Row | SMILES | Activity [1] | Activity [2] | Activity [3] | Activity (Bos taurus) | fold change (FC) [4] | inhibition [5] | Activity [6] | Activity [7] | inhibition [8] | Activity [9] | Activity [10]
1 | Nc1c2c(nc3ccc(F)cc13)CC(C(F)(F)F)CC2=O (stereo not given) | < 35% | inactive | 520 µM | Active | 5.5 to 8.5 | inactive | inactive | – | – | – | –
2 | c1ccc2nc3ccccc3cc2c1 | – | – | > 1000 µM | – | – | – | – | – | – | – | –
3 | Nc1c2c(nc3ccccc13)CC(C(F)(F)F)CC2=O (stereo not given) | – | inactive | 155 µM | Active | 5.5 to 8.5 | inactive | inactive | Active | – | – | –
4 | Nc1c2c(nc3ccc(Br)cc13)CC(C(F)(F)F)CC2=O (stereo not given) | < 35% | inactive | 90 µM | Active | 5.5 to 8.5 | inactive | inactive | Active | – | – | –
5 | O=C1CC(C(F)(F)F)Cc2nc3ccccc3cc21 (stereo not given) | – | – | > 1000 µM | Active | 5.5 to 8.5 | inactive | – | – | – | – | –
6 | COc1cc(NS(C)(=O)=O)ccc1Nc1c2ccccc2nc2ccccc12 | – | – | 8.5 µM | – | – | – | – | – | Active | Active | Active
7 | Cc1ccc2c(N)c3c(nc2c1)CC(C(F)(F)F)CC3=O (stereo not given) | – | inactive | 800 µM | Active | – | inactive | inactive | Active | – | – | –
8 | Nc1c2c(nc3ccc(Cl)cc13)CC(C(F)(F)F)CC2=O (stereo not given) | < 35% | inactive | 85 µM | Active | 5.5 to 8.5 | inactive | inactive | Active | – | – | –
9 | COc1cc([C@@H]2c3cc4c(cc3[C@@H](O[C@@H]3O[C@@H]5CO[C@@H](C)O[C@H]5[C@H](O)[C@H]3O)[C@H]3COC(=O)[C@H]23)OCO4)cc(OC)c1O | – | – | 32 µM | – | – | – | – | – | Active | – | –
10 | Nc1c2c(nc3ccc([N+](=O)[O-])cc13)CC(C(F)(F)F)CC2=O (stereo not given) | – | – | > 1000 µM | Active | – | inactive | – | – | – | – | –
